Assay results as given in ChEMBL document CHEMBL1153097, “Synthesis and biological evaluation of a novel series of pyrazole chalcones as anti-inflammatory, antioxidant and antimicrobial agents” (Bioorg Med Chem, 2009).
Active and inactive are the calls of the source. The rule behind the calls is not given here.

Assays:
[1] = system: Radical scavenging activity; test: Antioxidant activity assessed as DPPH radical scavenging activity; type: functional; design: concentration or dose not given beside the values
Aspergillus flavus [2] = test: Antimicrobial activity against Aspergillus flavus MTCC 2501 at 250 ug/ml after 48 hrs by agar diffusion method; type: functional; settings: MTCC 2501, 48 h, read-out: IZ
Procedure, shortened: (§1)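 Agar diffusion on Sabouraud's dextrose agar. Plates were spread with 0.1 mL of fungal spore suspension in sterile distilled water, adjusted to 10⁶ cfu/mL. Duplicate plates were incubated 48 h at 28 °C, and the zone of inhibition was measured in mm.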

Bacillus subtilis = test: Antimicrobial activity against Bacillus subtilis MTCC 1789 at 100 ug/ml after 24 hrs by agar diffusion method; type: functional; settings: MTCC 1789, 24 h, read-out: IZ
Procedure, shortened: (§2)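 Agar diffusion on Mueller Hinton agar. Plates were seeded with 0.1 mL of bacterial suspension at 10⁵ cfu/mL in 0.85% sterile saline. Duplicate plates were incubated 24 h at 37 °C, and the zone of inhibition was measured in mm.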

Staphylococcus aureus [3] = test: Antimicrobial activity against Staphylococcus aureus MTCC 96 at 100 ug/ml after 24 hrs by agar diffusion method; type: functional; settings: MTCC 96, 24 h, read-out: IZ; procedure, shortened: as §2
Escherichia coli = test: Antimicrobial activity against Escherichia coli MTCC 1650 at 100 ug/ml after 24 hrs by agar diffusion method; type: functional; settings: MTCC 1650, 24 h, read-out: IZ; procedure, shortened: as §2
Klebsiella pneumoniae [4] = test: Antimicrobial activity against Klebsiella pneumoniae NCIM 2957 at 100 ug/ml after 24 hrs by agar diffusion method; type: functional; settings: for zone of inhibition at 100 µg/mL: NCIM 2957, 24 h, read-out: IZ; procedure, shortened: as §2
Aspergillus niger [5] = test: Antimicrobial activity against Aspergillus niger MTCC 1781 at 250 ug/ml after 48 hrs by agar diffusion method; type: functional; settings: MTCC 1781, 48 h, read-out: IZ; procedure, shortened: as §1
Trichoderma viride [6] = test: Antimicrobial activity against Trichoderma viride MTCC 167 at 250 ug/ml after 48 hrs by agar diffusion method; type: functional; settings: MTCC 167, 48 h, read-out: IZ; procedure, shortened: as §1
THP-1 [7] = test: Antiinflammatory activity in human THP1 cells assessed as inhibition of LPS-induced IL6 release at 10 uM after 24 hrs by ELISA; type: functional; settings: THP-1, 24 h
Procedure, shortened: (§3)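 PMA-differentiated THP-1 cells in RPMI 1640 with 10% FBS, penicillin and streptomycin. Test compound in 0.5% DMSO added 30 min at 37 °C before E. coli 0127:B8 LPS, then further incubation at 37 °C. Supernatant TNF-α and IL-6 measured by ELISA. Percent inhibition calculated against control.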

THP-1 [8] = test: Cytotoxicity against human THP1 cells assessed as CCK8 […] at 10 uM after 24 hrs […]; type: cell-based; settings: thp-1, 24 h
Procedure, shortened: (§4)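 Cytotoxicity was read with CCK-8 in the same wells as the cytokine assay. PMA-differentiated THP-1 cells were exposed to compound in 0.5% DMSO for 30 min at 37 °C, then stimulated with LPS and incubated further at 37 °C.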

Proteus vulgaris [9] = test: Antimicrobial activity against Proteus vulgaris MTCC 1771 at 100 ug/ml after 24 hrs by agar diffusion method; type: functional; settings: MTCC 1771, 24 h, read-out: IZ; procedure, shortened: as §2
THP-1 [10] = test: Antiinflammatory activity in human THP1 cells assessed as inhibition of LPS-induced TNFalpha release at 10 uM after 24 hrs by ELISA; type: functional; settings: THP-1, 24 h; procedure, shortened: as §3
Klebsiella pneumoniae [11] = test: Antimicrobial activity against Klebsiella pneumoniae NCIM 2957 at 10 ug/ml after 24 hrs by agar diffusion method; type: functional; settings: NCIM 2957, 24 h, read-out: IZ; procedure, shortened: as §2
Proteus vulgaris [12] = test: Antimicrobial activity against Proteus vulgaris MTCC 1771 at 10 ug/ml after 24 hrs by agar diffusion method; type: functional; settings: MTCC 1771, 24 h, read-out: IZ; procedure, shortened: as §2
Staphylococcus aureus [13] = test: Antimicrobial activity against Staphylococcus aureus MTCC 96 at 10 ug/ml after 24 hrs by agar diffusion method; type: functional; settings: MTCC 96, 24 h, read-out: IZ
Procedure, shortened: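 Mueller Hinton agar seeded with 0.1 mL of bacterial suspension in sterile 0.85% saline at 10⁵ cfu/mL. Duplicate plates incubated 24 h at 37 ± 0.5 °C. Activity read as zone of inhibition in mm.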

Trichoderma viride [14] = test: Antimicrobial activity against Trichoderma viride MTCC 167 at 30 ug/ml after 48 hrs by agar diffusion method; type: functional, organism-based
Procedure, shortened: (§5)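 Fungal spore suspensions in sterile distilled water adjusted to 10⁶ cfu/mL; 0.1 mL spread on Sabouraud's dextrose agar plates. Duplicate plates incubated 48 h at 28 ± 0.2 °C. Activity read as zone of inhibition in mm.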

Aspergillus niger [15] = test: Antimicrobial activity against Aspergillus niger MTCC 1781 at 30 ug/ml after 48 hrs by agar diffusion method; type: functional, organism-based; procedure, shortened: as §5
Aspergillus flavus [16] = test: Antimicrobial activity against Aspergillus flavus MTCC 2501 at 30 ug/ml after 48 hrs by agar diffusion method; type: functional, organism-based; procedure, shortened: as §5
THP-1 [17] = test: Antiinflammatory activity in human THP1 cells assessed as inhibition of LPS-induced TNFalpha release at 1 uM/mL after 24 hrs by ELISA; type: functional; settings: THP-1, 24 h; procedure, shortened: as §3
[18] = Cytotoxicity against human THP1 cells assessed as CCK8 […] at 1 uM/mL after 24 hrs […]; type: cell-based; settings: THP-1 cells; procedure, shortened: as §4
THP-1 [19] = test: Antiinflammatory activity in human THP1 cells assessed as inhibition of LPS-induced IL6 release at 1 uM/mL after 24 hrs by ELISA; type: functional; settings: THP-1, 24 h; procedure, shortened: as §3

Compound | Activity [1] [%] | zone of inhibition at 250 µg/mL (Aspergillus flavus [2]) [mm] | zone of inhibition at 100 µg/mL (Bacillus subtilis) [mm] | zone of inhibition at 100 µg/mL (Staphylococcus aureus [3]) [mm] | zone of inhibition at 100 µg/mL (Escherichia coli) [mm] | zone of inhibition at 250 µg/mL (Aspergillus niger [5]) [mm] | zone of inhibition at 250 µg/mL (Trichoderma viride [6]) [mm] | inhibition at 10 µM (THP-1 [7]) [%] | Activity (THP-1 [8]) [%] | inhibition at 10 µM (THP-1 [10]) [%] | also measured
COc1ccc(O)c(C(C)(C)C)c1.COc1ccc(O)cc1C(C)(C)C | 66.8 |  |  |  |  |  |  |  |  |  | 
COc1ccc(-c2nn(-c3ccccc3)cc2/C=C/C(=O)c2ccc(OC)cc2OC)cc1 | 34.6 | 14 | 10 | 11 | 8 | 15 | 16 | 38.2 | 0 | 0 | inhibition zone (IZ) (Klebsiella pneumoniae [4]): Active; zone of inhibition at 100 µg/mL (Proteus vulgaris [9]): 7 mm
COc1ccc(C(=O)/C=C/c2cn(-c3ccccc3)nc2-c2ccc(Cl)cc2)c(OC)c1 | 18.7 | 10 | 13 | 11 | 11 | 11 | 13 | 2.71 | 11.488 | 1.13 | zone of inhibition at 100 µg/mL (Proteus vulgaris [9]): 12 mm
COc1ccc(C(=O)/C=C/c2cn(-c3ccccc3)nc2-c2ccc(C)cc2)c(OC)c1 | 13.5 | 12 | 8 | 9 | 11 | 14 | 15 | 0 | 0 | 0 | zone of inhibition at 100 µg/mL (Klebsiella pneumoniae [4]): 12 mm
CN(C)[C@@H]1C(O)=C(C(N)=O)C(=O)[C@@]2(O)C(O)=C3C(=O)c4c(O)cccc4[C@@](C)(O)[C@H]3C[C@@H]12 [TETRACYCLINE] |  |  |  |  |  |  |  |  |  |  | zone of inhibition at 10 µg/mL (Klebsiella pneumoniae [11]): 32 mm; zone of inhibition at 10 µg/mL (Proteus vulgaris [12]): 20 mm; zone of inhibition at 10 µg/mL (Staphylococcus aureus [13]): 17 mm
COc1ccc(C(=O)/C=C/c2cn(-c3ccccc3)nc2-c2ccccc2Cl)c(OC)c1 | 13.8 | 9 | 7 | 8 | 12 | 11 | 12 | 14.5 | 0 | 0 | 
COc1ccc(C(=O)/C=C/c2cn(-c3ccccc3)nc2-c2ccccc2)c(OC)c1 | 31.8 | 15 | 10 | 8 | 10 | 12 | 14 | 64.7 | 0 | 0 | 
COc1ccc(C(=O)/C=C/c2cn(-c3ccccc3)nc2-c2ccc(OC)cc2OC)c(OC)c1 | 30.3 | 13 | 6 | 7 | 10 | 12 | 14 | 37.9 | 2.5107 | 0 | zone of inhibition at 100 µg/mL (Klebsiella pneumoniae [4]): 8 mm
COc1ccc(C(=O)/C=C/c2cn(-c3ccccc3)nc2-c2cccc(Cl)c2)c(OC)c1 | 29.7 | 10 | 8 | 6 | 9 | 9 | 11 | 67.5 | 0 | 0 | inhibition zone (IZ) (Klebsiella pneumoniae [4]): Active; zone of inhibition at 100 µg/mL (Proteus vulgaris [9]): 8 mm
NYSTATIN |  |  |  |  |  |  |  |  |  |  | inhibition zone (IZ) (Trichoderma viride [14]): 12 mm; inhibition zone (IZ) (Aspergillus niger [15]): 11 mm; inhibition zone (IZ) (Aspergillus flavus [16]): 11 mm
COc1ccc(C(=O)/C=C/c2cn(-c3ccccc3)nc2-c2ccc(Cl)cc2Cl)c(OC)c1 | 18.2 | 10 | 9 | 10 | 11 | 8 | 10 | 40.8 | 0 | 0 | 
COc1ccc(C(=O)/C=C/c2cn(-c3ccccc3)nc2-c2ccc(Br)cc2)c(OC)c1 | 17.2 | 13 | 7 | 8 | 9 | 11 | 13 | 11.3 | 0 | 1.81 | zone of inhibition at 100 µg/mL (Klebsiella pneumoniae [4]): 10 mm
C[C@@H]1C[C@H]2[C@@H]3CCC4=CC(=O)C=C[C@]4(C)[C@@]3(F)[C@@H](O)C[C@]2(C)[C@@]1(O)C(=O)CO [DEXAMETHASONE] |  |  |  |  |  |  |  |  |  |  | inhibition at 1 µM (THP-1 [17]): 69%; inhibition at 24 h, 1 µM [18]: 0%; inhibition at 1 µM (THP-1 [19]): 90%
COc1ccc(C(=O)/C=C/c2cn(-c3ccccc3)nc2-c2ccc(F)cc2)c(OC)c1 | 26.7 | 12 | 14 | 15 | 12 | 13 | 14 | 0 | 0 | 0 | zone of inhibition at 100 µg/mL (Proteus vulgaris [9]): 10 mm
